Bioassay records: PubChem BioAssay, several laboratories
SENP8 block-1: inhibitors of human SENP8 protease; AID 2540; inhibition, % at 10 µM; purified SENP8, Z-RLRGG-aminoluciferin cleavage, luminescence; hit rate 1.2% among 330,000; Q96LD8; in the data active means inhibition above about 50%
Target sequence (Q96LD8 whole entry, looked up): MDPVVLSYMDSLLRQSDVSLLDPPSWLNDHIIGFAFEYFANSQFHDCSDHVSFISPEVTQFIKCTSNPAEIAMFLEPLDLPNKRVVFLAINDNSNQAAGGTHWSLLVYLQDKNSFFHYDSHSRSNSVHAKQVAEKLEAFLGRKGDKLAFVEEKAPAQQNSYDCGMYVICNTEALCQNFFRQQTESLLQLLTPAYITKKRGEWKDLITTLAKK
Platelet DG rel: modulates dense granule release in human platelets. human platelet-rich plasma, SFLLRN dense granule ATP release, luminescence. inhibition, %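 (compounds screened at 7.5 µM in platelet-rich plasma)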. hit rate 0.22% among 300,000. AID 1663;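 active means mean replicate score, as percent of positive control, at or above 50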
SENP8 block-2: inhibitors of human SENP8 protease. inhibition, % at 20 µM. hit rate 0.64% among 360,000. recombinant SENP8, Nedd8 substrate fluorescence. Q96LD8. AID 602440; in the data active means inhibition mostly above about 40%, no sharp cut-off; inactive means mostly below about 27%
SENP6 block: inhibitors of human SENP6 protease | Q9GZR1 | Recombinant SENP6 catalytic domain, aminoluciferin luminescence | inhibition, % at 10 µM | hit rate 1.8% among 330,000 | AID 2599;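 active means inhibition above about 50% at the single tested dose, limit read from the data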
SENP7 block: SENP7 protease inhibition; Q9BQF6; recombinant SENP7, Z-RLRGG-aminoluciferin luminescence, 40 min; inhibition, % at 5 µM; hit rate 1.5% among 330,000;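 active means inhibition above about 50% at the single test dose, limit read from the data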
SENP1 FRET inh: blocks the human SENP1 SUMO protease catalytic domain | inhibition, % at 10 µM | hit rate 0.21% among 360,000 | Q9P0U3 | recombinant SENP1 catalytic domain, CyPet-SUMO1-YPet FRET cleavage;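 active means inhibition at least 30% at 10 µM, raw YFP signal under a set limit, fluorescence ratio 0.5 to 1.5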
Target sequence (Q9P0U3 419-644 limits assumed): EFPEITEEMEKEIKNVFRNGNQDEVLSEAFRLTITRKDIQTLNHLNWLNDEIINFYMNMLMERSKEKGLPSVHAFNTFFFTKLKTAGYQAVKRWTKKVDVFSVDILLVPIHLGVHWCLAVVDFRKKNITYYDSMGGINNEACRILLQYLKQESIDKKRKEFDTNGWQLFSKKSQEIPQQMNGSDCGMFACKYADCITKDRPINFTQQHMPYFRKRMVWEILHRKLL
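Assay system: hSENP1 catalytic domain, recombinant. Amount: SENP1 enzyme, 20 pM final. Schedule: 50 min reaction, RT, dark. Technique: FRET, CFP and YFP emission. Control set: no-enzyme wells low, DMSO-plus-enzyme wells high control.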
SENP8 conf: human SENP8 inhibition, confirmed; shares compounds with SENP7 block; Recombinant SENP8, Z-RLRGG-aminoluciferin luminescence, 60 min; inhibition, % at 12.5 µM; hit rate 40% among 6,200; AID 488912;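 active means mean inhibition across replicates above about 50%, limit read from the data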
SENP6 confirm: human SENP6 inhibition, confirmed | shares compounds with SENP7 block | recombinant SENP6, Z-RLRGG-aminoluciferin luminescence | inhibition, % at 12.5 µM | hit rate 58% among 6,200
SENP7 confirm: confirmation of human SENP7 protease inhibitors; shares compounds with SENP7 block; recombinant SENP7, Z-RLRGG-aminoluciferin luminescence, 40 min; inhibition, % at 12.5 µM; hit rate 69% among 6,200; AID 488917
Casp3 SENP sel: caspase-3 inhibition (SENP selectivity assay). inhibition, % at 12.5 µM. hit rate 60% among 6,200. purified caspase-3, Z-DEVD-aminoluciferin luminescence, 60 min. shares compounds with SENP7 block;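 active means mean inhibition above about 50%, limit read from the data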
Luc interf: interferes with luciferase luminescence in SENP counter-screen | shares compounds with SENP7 block | Pre-incubated SENP8/Z-RLRGG-aminoluciferin, luciferase luminescence interference | inhibition, % at 12.5 µM | hit rate 39% among 6,200 | AID 488919;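 active means mean inhibition above about 50% when retested at one dose, limit read from the data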
Of the large screens only hits and unclear results are named; the others gave an inactive call (follow-up assays come after a bar, where shown). Most compounds without a hit are left out; they make up all but 2.6% or so of the library.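 How the source made its calls, unless noted: active means mean inhibition above about 50% in the one-dose retest (limit read from the data); inactive means the rest.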

O=C(Nc1cccc(O)c1)c1ccc(C(F)(F)F)cc1	SENP8 block-1 67, SENP6 block 74, SENP7 block 72 | SENP8 conf 68 | SENP6 confirm 70 | SENP7 confirm 92 | Casp3 SENP sel 72 | Luc interf 64
CCCCCC(=O)NNC(=O)Nc1ccccc1	none
Cc1cccc(/C(N)=N/OC(=O)CCC2CCCCC2)c1	SENP6 block 83 | SENP8 conf 67 | SENP6 confirm 90 | SENP7 confirm 98 | Casp3 SENP sel 86 | Luc interf 83
CC(C)N1C(=O)S/C(=C\c2ccc(-c3ccc(Cl)c(C(=O)O)c3)o2)C1=O	SENP8 block-1 86.4, SENP6 block 91.2, SENP7 block 77.3 | SENP8 conf 94.1 | SENP6 confirm 93.7 | SENP7 confirm 98.7 | Casp3 SENP sel inactive | Luc interf 89.5
CCSc1nnc(SCC(=O)c2c(N)n(C)c(=O)n(C)c2=O)s1	none (no result: Platelet DG rel)
O=C1NC(=O)/C(=C/c2ccc(-c3cccc([N+](=O)[O-])c3)o2)S1	SENP8 block-1 66, SENP6 block 86, SENP7 block 55 | SENP8 conf 78 | SENP6 confirm 60 | SENP7 confirm inactive | Casp3 SENP sel inactive | Luc interf inactive
O=c1c2ccccc2oc2ccc(C#CC3(O)CCCCC3)cc12	SENP8 block-1 91.9, SENP6 block 94.4, SENP7 block 89.3 | SENP8 conf 92.2 | SENP6 confirm 93.9 | SENP7 confirm 99.4 | Casp3 SENP sel 83.4 | Luc interf 67.8
O=C(Nc1cccc(O)c1)c1c(O)c2ccccc2[nH]c1=O	SENP8 block-1 62.1, SENP7 block 85.7 | SENP8 conf inactive | SENP6 confirm 50.2 | SENP7 confirm 77.5 | Casp3 SENP sel 56.8 | Luc interf inactive
Cc1cc(C)n2nc(CNS(=O)(=O)c3ccc(C(C)(C)C)cc3)nc2n1	none (no result: SENP8 block-1, Platelet DG rel, SENP6 block, SENP7 block)
COc1ccc(Nc2nc(N)c([N+](=O)[O-])c(N3CCOCC3)n2)cc1	none
Brc1ccc(-c2nc(N/N=C/c3cccnc3)c3ccccc3n2)cc1	SENP8 block-1 84.6, Platelet DG rel 72.5, SENP6 block 89.7, SENP7 block 90.4 | SENP8 conf inactive | SENP6 confirm inactive | SENP7 confirm inactive | Casp3 SENP sel inactive | Luc interf inactive
O=c1c2ccccc2nc2sc3ccccc3n12	SENP8 block-1 74, SENP6 block 79, SENP7 block 87 (no result: Platelet DG rel) | SENP8 conf 58 | SENP6 confirm 56 | SENP7 confirm 70 | Casp3 SENP sel 72 | Luc interf inactive
Cc1ccc(OCC(O)CN2CCOCC2)cc1 (stereo not given)	none
Cc1ccc(C(=O)Nc2cccc(C(=O)O)c2)cc1S(=O)(=O)N1CCCCC1	SENP8 block-1 88.0, SENP6 block 92.6, SENP7 block 94.4 (no result: Platelet DG rel) | SENP8 conf 96.2 | SENP6 confirm 96.0 | SENP7 confirm 101.6 | Casp3 SENP sel 82.8 | Luc interf 78.9
Cc1onc(-c2c(Cl)cccc2Cl)c1C(=O)ONC(=O)c1cc(C(F)(F)F)cc(C(F)(F)F)c1	none
O=C(N/N=C/c1cc([N+](=O)[O-])ccc1O)C1CC1	none
Cc1cn2nc(N)c3ccccc3c2n1	none (no result: Platelet DG rel)
O=C(N/N=C/c1ccc(OC(=O)c2cccc(F)c2)cc1)c1cccnc1	none
COCn1c(-c2ccc(OC)cc2)nc2ccccc21	SENP6 block 59, SENP7 block 53 | SENP8 conf 55 | SENP6 confirm 53 | SENP7 confirm 86 | Casp3 SENP sel 81 | Luc interf 63
